{"source": "the M2OR odorant receptor database", "conditions_in_all_cases": "stereoisomer not certain", "key": {"UniProt Q8VGJ5": {"target": "T1, UniProt Q8VGJ5", "T1 sequence (whole entry)": "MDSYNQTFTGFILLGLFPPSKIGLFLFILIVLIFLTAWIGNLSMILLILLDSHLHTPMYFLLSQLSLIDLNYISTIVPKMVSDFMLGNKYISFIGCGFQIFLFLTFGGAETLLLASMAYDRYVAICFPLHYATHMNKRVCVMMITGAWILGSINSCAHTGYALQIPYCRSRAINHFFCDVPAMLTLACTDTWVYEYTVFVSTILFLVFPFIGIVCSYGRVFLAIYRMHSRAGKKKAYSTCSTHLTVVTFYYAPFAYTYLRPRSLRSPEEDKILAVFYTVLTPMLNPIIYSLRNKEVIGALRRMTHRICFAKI", "in_short": "(§1)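 Transient luciferase assays in mammalian cell lines were common, though methods varied by source. The values come from published papers and their supplementary material, with extra details from the original authors when needed. Responsive refers to a measured signal the original authors judged statistically different from baseline, and non-responsive (inactive) to the remainder.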"}, "UniProt Q8VGL0": {"target": "T2, UniProt Q8VGL0", "T2 sequence (whole entry)": "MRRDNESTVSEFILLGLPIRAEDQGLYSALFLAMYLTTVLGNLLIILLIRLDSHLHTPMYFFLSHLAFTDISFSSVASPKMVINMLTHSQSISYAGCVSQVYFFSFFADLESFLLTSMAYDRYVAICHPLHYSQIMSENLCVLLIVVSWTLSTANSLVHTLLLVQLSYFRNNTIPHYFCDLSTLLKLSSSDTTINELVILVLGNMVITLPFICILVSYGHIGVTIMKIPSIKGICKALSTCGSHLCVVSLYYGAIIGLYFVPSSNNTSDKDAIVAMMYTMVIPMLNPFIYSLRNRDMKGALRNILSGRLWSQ", "in_short": "as §1"}, "UniProt Q8VGL7": {"target": "T3, UniProt Q8VGL7", "T3 sequence (whole entry)": "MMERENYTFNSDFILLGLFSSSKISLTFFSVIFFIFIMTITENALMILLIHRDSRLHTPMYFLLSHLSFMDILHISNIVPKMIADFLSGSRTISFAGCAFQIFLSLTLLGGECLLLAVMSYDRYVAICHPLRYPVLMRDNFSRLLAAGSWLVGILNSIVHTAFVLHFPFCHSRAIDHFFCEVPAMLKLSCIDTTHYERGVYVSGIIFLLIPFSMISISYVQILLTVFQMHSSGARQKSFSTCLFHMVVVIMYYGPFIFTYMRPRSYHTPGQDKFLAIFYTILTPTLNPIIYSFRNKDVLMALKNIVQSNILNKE", "in_short": "as §1"}, "UniProt Q8VGM2": {"target": "T4, UniProt Q8VGM2", "T4 sequence (whole entry)": "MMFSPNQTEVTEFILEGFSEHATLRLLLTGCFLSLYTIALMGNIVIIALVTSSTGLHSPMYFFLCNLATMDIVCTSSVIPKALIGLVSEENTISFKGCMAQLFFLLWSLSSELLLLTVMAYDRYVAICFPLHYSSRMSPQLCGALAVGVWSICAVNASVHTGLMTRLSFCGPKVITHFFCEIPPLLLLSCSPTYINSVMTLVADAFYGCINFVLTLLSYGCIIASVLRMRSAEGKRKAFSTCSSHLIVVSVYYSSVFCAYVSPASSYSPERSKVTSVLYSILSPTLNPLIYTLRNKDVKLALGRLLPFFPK", "in_short": "as §1"}, "UniProt Q8VGP6": {"target": "T5, UniProt Q8VGP6", "T5 sequence (whole entry)": "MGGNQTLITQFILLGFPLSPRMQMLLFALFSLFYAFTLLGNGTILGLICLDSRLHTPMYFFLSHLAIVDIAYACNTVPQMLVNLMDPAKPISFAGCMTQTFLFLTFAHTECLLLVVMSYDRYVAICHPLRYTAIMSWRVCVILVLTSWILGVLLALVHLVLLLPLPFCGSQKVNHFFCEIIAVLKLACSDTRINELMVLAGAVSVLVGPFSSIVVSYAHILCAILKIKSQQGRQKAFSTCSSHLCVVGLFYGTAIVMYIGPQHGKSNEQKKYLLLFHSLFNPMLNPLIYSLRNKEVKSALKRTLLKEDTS", "in_short": "as §1"}, "UniProt Q8VGQ3": {"target": "T6, UniProt Q8VGQ3", "T6 sequence (whole entry)": "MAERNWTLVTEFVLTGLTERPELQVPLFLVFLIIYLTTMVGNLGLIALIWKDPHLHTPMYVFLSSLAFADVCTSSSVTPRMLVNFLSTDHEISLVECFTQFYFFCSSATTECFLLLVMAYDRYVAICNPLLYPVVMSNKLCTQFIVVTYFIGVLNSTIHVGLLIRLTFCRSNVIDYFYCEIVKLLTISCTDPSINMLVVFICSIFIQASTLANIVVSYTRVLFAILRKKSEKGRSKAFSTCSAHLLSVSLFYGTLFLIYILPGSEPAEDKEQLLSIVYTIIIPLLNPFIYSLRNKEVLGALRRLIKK", "in_short": "as §1"}, "UniProt Q8VGT4": {"target": "T7, UniProt Q8VGT4", "T7 sequence (whole entry)": "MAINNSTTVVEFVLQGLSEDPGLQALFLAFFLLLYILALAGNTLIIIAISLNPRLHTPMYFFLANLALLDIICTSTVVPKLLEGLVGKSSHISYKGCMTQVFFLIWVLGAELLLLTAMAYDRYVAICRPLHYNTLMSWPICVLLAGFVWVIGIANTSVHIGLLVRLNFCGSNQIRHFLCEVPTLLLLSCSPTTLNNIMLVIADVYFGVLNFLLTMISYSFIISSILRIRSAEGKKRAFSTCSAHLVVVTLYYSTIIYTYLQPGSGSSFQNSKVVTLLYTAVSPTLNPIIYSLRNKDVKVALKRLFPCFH", "in_short": "as §1"}, "UniProt Q8VGU3": {"target": "T8, UniProt Q8VGU3", "T8 sequence (whole entry)": "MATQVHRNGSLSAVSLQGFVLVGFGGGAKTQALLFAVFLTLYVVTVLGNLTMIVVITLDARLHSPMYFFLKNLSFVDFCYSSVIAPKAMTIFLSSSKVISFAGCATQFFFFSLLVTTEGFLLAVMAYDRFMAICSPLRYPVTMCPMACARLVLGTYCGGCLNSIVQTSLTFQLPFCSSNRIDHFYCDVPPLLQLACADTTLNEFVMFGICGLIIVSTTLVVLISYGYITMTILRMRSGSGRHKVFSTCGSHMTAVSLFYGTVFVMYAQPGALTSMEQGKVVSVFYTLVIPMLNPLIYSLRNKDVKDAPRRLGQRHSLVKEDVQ", "in_short": "as §1"}, "UniProt Q8VGV1": {"target": "T9, UniProt Q8VGV1", "T9 sequence (whole entry)": "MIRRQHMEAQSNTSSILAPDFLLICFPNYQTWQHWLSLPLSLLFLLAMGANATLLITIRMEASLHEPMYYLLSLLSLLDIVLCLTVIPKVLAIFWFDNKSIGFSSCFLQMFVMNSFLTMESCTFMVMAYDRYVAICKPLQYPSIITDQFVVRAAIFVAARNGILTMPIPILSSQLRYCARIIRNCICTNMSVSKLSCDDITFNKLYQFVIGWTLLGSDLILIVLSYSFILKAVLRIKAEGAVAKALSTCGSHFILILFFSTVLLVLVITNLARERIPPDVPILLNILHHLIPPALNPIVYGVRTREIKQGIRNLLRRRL", "in_short": "as §1"}}, "data": [{"smiles": "C=CCOC(=O)Cc1ccccc1", "values": [{"measurement": "odorant receptor agonist call", "setting": "UniProt Q8VGJ5", "value": "active"}, {"measurement": "odorant receptor agonist call", "setting": "UniProt Q8VGL0", "value": "inactive"}, {"measurement": "odorant receptor agonist call", "setting": "UniProt Q8VGL7", "value": "inactive"}, {"measurement": "odorant receptor agonist call", "setting": "UniProt Q8VGM2", "value": "inactive"}, {"measurement": "odorant receptor agonist call", "setting": "UniProt Q8VGP6", "value": "active"}, {"measurement": "odorant receptor agonist call", "setting": "UniProt Q8VGQ3", "value": "inactive"}, {"measurement": "odorant receptor agonist call", "setting": "UniProt Q8VGT4", "value": "inactive"}, {"measurement": "odorant receptor agonist call", "setting": "UniProt Q8VGU3", "value": "inactive"}, {"measurement": "odorant receptor agonist call", "setting": "UniProt Q8VGV1", "value": "inactive"}]}]}
